RGS4 act – RGS4 potentiation or activation | HEK293 M3R/inducible RGS4, carbachol calcium flux Fluo4; hits give low values | B-score at 10 µM | hit rate 0.92% among 310,000 | AID 463111;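 active = B-score of the integrated calcium signal more than 4 SD below the library mean, with starting fluorescence not abnormally high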;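 also: negative B-score means reduced calcium response which marks RGS4 activation or potentiation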
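Assay system: Inducible-RGS4 HEK293 cells carrying M3 receptor | Schedule: Compound preincubation 20 min at room temperature before agonist | Signal: Kinetic calcium fluorescence imaging with Fluo4-AM dye, 2 µM | Read-out basis: B score from integrated fluorescence ratio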
RGS4 inh – human RGS4 inhibition; P49798; HEK293 M3R/RGS4 inducible, Fluo-4 calcium flux; hits give high values; triggered by carbachol at its EC20; B-score at 10 µM; hit rate 0.45% among 310,000;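 active = B-score, a plate-corrected calcium signal, over three deviations above library mean, with baseline fluorescence within five deviations of library mean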;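 also: RGS4 expression induced by doxycycline in cells with stable M3 receptor; B-score is computed from the integrated fluorescence ratio over baseline after carbachol; higher B-score means a larger calcium signal and so more RGS4 inhibition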
Target sequence (P49798 whole entry, looked up): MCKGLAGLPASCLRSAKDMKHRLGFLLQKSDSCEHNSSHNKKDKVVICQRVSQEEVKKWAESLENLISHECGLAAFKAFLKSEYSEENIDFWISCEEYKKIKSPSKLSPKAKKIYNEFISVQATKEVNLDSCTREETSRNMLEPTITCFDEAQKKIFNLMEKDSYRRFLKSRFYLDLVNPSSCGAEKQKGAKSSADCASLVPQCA
MrgX1 antagonist – blocks BAM8-22 activation of human MrgX1 receptor. hit rate 1.3% among 310,000. Q96LB2. AID 588676. B-score at 10 µM. MRGX1-HEK293 calcium flux, Fluo-4, BAM8-22 antagonism; hits give low values;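 active = calcium-response B-score plate-corrected more than 3 library SD below zero, starting fluorescence within 5 deviations, no agonist response on first addition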;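 also: peak minus trough fluorescence over baseline after final BAM8-22 challenge near maximal dose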
Target sequence (Q96LB2 whole entry, looked up): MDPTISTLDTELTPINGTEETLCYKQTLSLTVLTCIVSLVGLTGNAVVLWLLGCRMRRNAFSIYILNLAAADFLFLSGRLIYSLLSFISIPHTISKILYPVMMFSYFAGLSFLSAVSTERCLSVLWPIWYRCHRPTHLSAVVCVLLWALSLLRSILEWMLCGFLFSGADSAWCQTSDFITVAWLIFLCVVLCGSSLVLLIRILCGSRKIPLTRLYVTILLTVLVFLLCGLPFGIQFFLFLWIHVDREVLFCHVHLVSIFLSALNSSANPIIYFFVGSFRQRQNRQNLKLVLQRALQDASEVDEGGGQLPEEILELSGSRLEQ
MrgX1 PAM – allosterically activates human MrgX1 receptor signaling | B-score at 10 µM | AID 588675 | Q96LB2 | hit rate 0.63% among 310,000 | MrgX1-HEK293, Fluo-4 calcium flux, FDSS; hits give high values;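 active = plate-corrected calcium response at least 3 library SD above typical, normal starting fluorescence, not activating the receptor alone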;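 also: compound read alongside a low EC10 to EC30 dose of BAM8-22 agonist; peak minus trough fluorescence over baseline measured at the second addition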
MrgX1 ag – human MrgX1 receptor agonism, primary screen. Q96LB2. MrgX1-HEK293 cells, Fluo-4 calcium fluorescence, agonist mode; hits give high values. B-score at 10 µM. hit rate 0.44% among 310,000. AID 588627;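 active = calcium response B-score plate-corrected fluorescence ratio at least 3 library SD, with starting fluorescence B-score inside 5 SD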
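System: HEK293 cells stably expressing human MrgX1 receptor; Dosing: test compound in the initial addition of three; Schedule: overnight plating, then 30 min 37 °C plus 30 min room-temperature dye loading; Detection: kinetic calcium dye fluorescence, Fluo-4 NW; Controls: per-plate positive and negative controls for Z′ factor.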
* = called active by the depositor; i = inactive; x = no result given. Hits are enriched below; roughly 3.5% of the tested compounds scored in any of these assays.

SMILES	RGS4 act	RGS4 inh	MrgX1 antagonist	MrgX1 PAM	MrgX1 ag
COc1ccc(C(=O)c2sc3nc(-c4ccccc4)ccc3c2N)cc1	i	i	i	10.7*	i
CCNC(=S)NNC(=O)c1cc(-c2ccc(OCC)cc2)nc2ccccc12	i	i	i	i	i
Cc1cc(=O)oc2cc(OCC(=O)N3CCN(C(=O)C4COc5ccccc5O4)CC3)ccc12 (configuration not stated)	i	i	i	i	i
O=c1oc2ccccc2cc1-c1cn2ccccc2n1	i	i	i	i	26.6*
COc1cccc(NC(=O)C(=O)NCCC2CCCCN2S(=O)(=O)c2ccccc2)c1 (configuration not stated)	i	i	i	i	i
CC1S/C(=N/N=C/c2ccco2)N(Cc2ccccc2)C1=O (configuration not stated)	i	i	i	8*	i
O=C(CSc1nnc(-c2ccco2)o1)N1CCCCC1	i	i	i	i	i
O=C(/C=C/c1ccc(OC2CSC2)cc1)c1ccccc1	-7.53*	i	i	i	i
CCN(c1cccc2ccccc12)S(=O)(=O)c1ccc(Cl)nc1	i	i	i	i	i
CCc1ccccc1NC(=O)CSc1nnc(Cn2nnc3ccccc32)n1C	-7.51*	i	i	i	i
CCOc1ccc(CN2CCNC(=O)C2CC(=O)NC2CCOCC2)cc1 (configuration not stated)	i	i	i	i	i
CC(C)CN(C(=O)c1ccc(Br)o1)C1CCS(=O)(=O)C1 (configuration not stated)	i	i	i	i	i
CC(/C=N/NC(=O)c1sc(N)nc1C)=C\c1ccccc1	i	i	i	i	i
CCOC(=O)c1[nH]c(C)c(C(=O)OCC(=O)N(C)C2CCS(=O)(=O)C2)c1C (configuration not stated)	i	i	i	i	i
COC(=O)C1=C(C)NC(C)=C(C(=O)OCC(C)C)C1c1ccccc1[N+](=O)[O-] (configuration not stated)	i	i	i	i	30.9*
O=C(NNC(=O)c1ccccc1Cl)c1cc2cc(OC(F)(F)F)ccc2[nH]1	i	i	i	7.53*	i
CCCOc1ccc(C(=O)NNC(=S)NC(=O)c2cc(-c3ccc(Cl)cc3)nc3ccccc23)cc1	-9.01*	i	i	i	i
CCCc1cc(N2CCOCC2)n2ncc(-c3ccccc3)c2n1	i	i	i	i	i
O=C(O)COc1ccc(/C=N/NC(=O)/C(=C/C=C/c2ccccc2)NC(=O)c2ccccc2)cc1	i	i	i	i	i
CCOC(=O)CCSc1nc(C(C)(C)C)cc(C(F)(F)F)c1C#N	-7.22*	i	i	i	i
[O-][n+]1cccc2c(Br)cc(Br)c(O)c21	i	i	-4.73*	i	i
COc1ccc(/C=C2\Oc3cc(OCC(N)=O)ccc3C2=O)cc1OC	-8.15*	i	-5.37*	i	i
CN(C)c1ccc(/C=C2\N=C(c3ccc(Cl)c([N+](=O)[O-])c3)NC2=O)cc1	i	i	-6.93*	i	i
Cc1cc2c(c(SCC(=O)N(C)c3ccccc3)n1)C(=O)OC2	i	i	i	i	i
CN(C)/C=C1\C(=O)N(c2ccc([N+](=O)[O-])cc2)N=C1c1ccccc1	i	i	i	i	50.4*
SMILES	RGS4 act	RGS4 inh	MrgX1 antagonist	MrgX1 PAM	MrgX1 ag
O=C(Nc1cccc(Br)c1)c1ccc(CN2CCc3ccccc3C2)cc1	-8.8*	i	-6.15*	i	i
Cc1c(C(=O)OCC(C)(C)CN(C)C)oc2ccccc12	i	i	i	i	i
Cc1cccn2c(=O)c3cc(C(=O)NC4CCCC4)c(=N)n(CCc4ccccc4)c3nc12	-8.07*	i	i	i	i
CCOC(=O)C1CCCN(S(=O)(=O)c2ccc(S(=O)(=O)N3CCCC3)cc2)C1 (configuration not stated)	i	i	-5.26*	i	i
CCCCCCc1cc2cc(C(=O)NCc3ccccc3)c(=N)oc2cc1O	i	i	i	6.97*	i
CN(C)CC#CCC(O)(c1ccccc1)c1ccccc1	i	i	i	i	i
CN1CCc2c(sc3c2C(=O)NC(c2cn(Cc4ccccc4)c4ccccc24)N3)C1 (configuration not stated)	i	i	i	i	28.8*
CCOC(=O)/C(C#N)=C\c1ccc2c(c1)OCO2	i	i	i	i	i
Nc1nc(Nc2ccccc2)nc2ccccc12	i	i	i	i	i
O=C(O)c1cccc(-c2ccc(/C=N/Nc3ccc([N+](=O)[O-])cc3)o2)c1	i	i	-7*	i	i
COCCNC(=S)NNc1ccccc1[N+](=O)[O-]	i	i	-5.12*	i	i
CCOC(=O)C1=C(c2ccccc2)NC(=S)NC1c1ccc(C)c([N+](=O)[O-])c1 (configuration not stated)	i	i	-4.89*	i	i
CCOc1cc(C#N)ccc1OCC(=O)N1CCc2ccccc2C1	i	i	i	i	i
COc1ccc(-c2csc(NC(=O)CSc3n[nH]c(C)n3)n2)cc1	i	i	i	6.86*	i
O=C(Nc1ccc(Cl)c([N+](=O)[O-])c1)C(Sc1ccccc1)c1ccccc1 (configuration not stated)	-8.6*	i	i	i	i
CN(C)[C@@H]1CCC[C@H]1OC(=O)C(c1ccccc1)c1ccccc1	i	i	i	i	i
Cc1cccc(C)c1NC(=O)CS(=O)CC(=O)NCC1OCCc2ccccc21 (configuration not stated)	i	i	-4.76*	i	i
